In ChEMBL document CHEMBL4382192, “Discovery of a potent dual ALK and EGFR T790M inhibitor” (Eur J Med Chem, 2017):

Assays:
BaF3 = assay: Antiproliferative activity against mouse BAF3 cells assessed as reduction in cell viability after 72 hrs by MTS assay; assay type: cell-based; details: BaF3, 72 h
[1] = AUClast in mouse at 2 mg/kg, iv; assay type: ADME, organism-based; set-up: dose 2 mg/kg, route intravenous, time 0 - last; details: in vivo
[2] = Volume of distribution at steady state in mouse at 2 mg/kg, iv; assay type: ADME, organism-based; details: in vivo, read-out: Vdss
[3] = Drug uptake in mouse lung at 2 mg/kg, iv after 8 hrs; assay type: ADME, organism-based; details: read-out: Drug uptake
[4] = target: Activin receptor type-1-like (Homo sapiens) (UniProt P37023); assay: Binding affinity to wild-type human ACVRL1 (L164 to Q503 residues) expressed in bacterial expression system assessed as residual binding level at 1 uM by Kinomescan method relative to control
[5] = target: Aurora kinase C (Homo sapiens) (UniProt Q9UQB9); assay: Binding affinity to wild-type human full length AURKC (M1 to S275 residues) expressed in bacterial expression system assessed as residual binding level at 1 uM by Kinomescan method relative to control
[6] = target: Calcium/calmodulin-dependent protein kinase type II subunit delta (Homo sapiens) (UniProt Q13557); assay: Binding affinity to wild-type human partial length CAMK2D (M1 to E329 residues) expressed in bacterial expression system assessed as residual binding level at 1 uM by Kinomescan method relative to control
[7] = target: Megakaryocyte-associated tyrosine-protein kinase (Homo sapiens) (UniProt P42679); assay: Binding affinity to wild-type human full length CTK (M43 to P508 residues) expressed in mammalian expression system assessed as residual binding level at 1 uM by Kinomescan method relative to control
[8] = target: Dual specificity tyrosine-phosphorylation-regulated kinase 2 (Homo sapiens) (UniProt Q92630); assay: Binding affinity to wild-type human full length DYRK2 (M1 to S528 residues) expressed in mammalian expression system assessed as residual binding level at 1 uM by Kinomescan method relative to control
[9] = target: Ephrin type-A receptor 3 (Homo sapiens) (UniProt P29320); assay: Binding affinity to wild-type human partial length EPHA3 (D604 to K889 residues) expressed in bacterial expression system assessed as residual binding level at 1 uM by Kinomescan method relative to control
[10] = target: Fibroblast growth factor receptor 4 (Homo sapiens) (UniProt P22455); assay: Binding affinity to wild-type human partial length FGFR4 (G402 to E713 residues) expressed in bacterial expression system assessed as residual binding level at 1 uM by Kinomescan method relative to control
[11] = target: Receptor-type tyrosine-protein kinase FLT3 (Homo sapiens) (UniProt P36888); assay: Binding affinity to wild-type human partial length autoinhibited FLT3 (H564 to Y969 residues) expressed in mammalian expression system assessed as residual binding level at 1 uM by Kinomescan method relative to control
[12] = target: Dual specificity mitogen-activated protein kinase kinase 7 (Homo sapiens) (UniProt O14733); assay: Binding affinity to wild-type human full length MKK7 (M1 to R419 residues) expressed in mammalian expression system assessed as residual binding level at 1 uM by Kinomescan method relative to control
Procedure, shortened: (§1)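 Single-point kinome-wide KINOMEscan binding panel, test compound at 1 μM, run by the provider's standard protocol.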

[13] = target: Serine/threonine-protein kinase 3 (Homo sapiens) (UniProt Q13188); assay: Binding affinity to wild-type human partial length MST2 (D17 to E318 residues) expressed in bacterial expression system assessed as residual binding level at 1 uM by Kinomescan method relative to control
[14] = target: Serine/threonine-protein kinase Nek10 (Homo sapiens) (UniProt Q6ZWH5); assay: Binding affinity to wild-type human partial length NEK10 (L488 to R809 residues) expressed in mammalian expression system assessed as residual binding level at 1 uM by Kinomescan method relative to control
[15] = target: Mitogen-activated protein kinase 14 (Homo sapiens) (UniProt Q16539); assay: Binding affinity to wild-type human full length p38-alpha (M1 to S360 residues) expressed in bacterial expression system assessed as residual binding level at 1 uM by Kinomescan method relative to control
[16] = target: Serine/threonine-protein kinase PAK 3 (Homo sapiens) (UniProt O75914); assay: Binding affinity to wild-type human full length PAK3 (M1 to R544 residues) expressed in bacterial expression system assessed as residual binding level at 1 uM by Kinomescan method relative to control; procedure, shortened: as §1
[17] = target: Serine/threonine-protein kinase PAK 4 (Homo sapiens) (UniProt O96013); assay: Binding affinity to wild-type human partial length PAK4 (Q144 to R438 residues) expressed in bacterial expression system assessed as residual binding level at 1 uM by Kinomescan method relative to control
[18] = target: Cyclin-dependent kinase 16 (Homo sapiens) (UniProt Q00536); assay: Binding affinity to wild-type human partial length PCTK1 (G160 to A474 residues) expressed in mammalian expression system assessed as residual binding level at 1 uM by Kinomescan method relative to control
[19] = test system: Phosphatidylinositol 4,5-bisphosphate 3-kinase catalytic subunit alpha isoform (Homo sapiens), P42336 [E542K]; assay: Binding affinity to human partial length PIK3CA E542K mutant (R108 to N1068 residues) expressed in mammalian expression system assessed as residual binding level at 1 uM by Kinomescan method relative to control
[20] = test system: Phosphatidylinositol 4,5-bisphosphate 3-kinase catalytic subunit alpha isoform (Homo sapiens), P42336 [E545K]; assay: Binding affinity to human partial length PIK3CA E545K mutant (R108 to N1068 residues) expressed in mammalian expression system assessed as residual binding level at 1 uM by Kinomescan method relative to control
[21] = target: Phosphatidylinositol 4,5-bisphosphate 3-kinase catalytic subunit beta isoform (Homo sapiens) (UniProt P42338); assay: Binding affinity to wild-type human partial length PIK3CB (P118 to S1070 residues) expressed in mammalian expression system assessed as residual binding level at 1 uM by Kinomescan method relative to control
[22] = target: Serine/threonine-protein kinase pim-1 (Homo sapiens) (UniProt P11309); assay: Binding affinity to wild-type human partial length PIM1 (A15 to K313 residues) expressed in bacterial expression system assessed as residual binding level at 1 uM by Kinomescan method relative to control
[23] = target: Receptor-interacting serine/threonine-protein kinase 1 (Homo sapiens) (UniProt Q13546); assay: Binding affinity to wild-type human partial length RIPK1 (M1 to K305 residues) expressed in bacterial expression system assessed as residual binding level at 1 uM by Kinomescan method relative to control
[24] = target: Tyrosine-protein kinase Tec (Homo sapiens) (UniProt P42680); assay: Binding affinity to wild-type human partial length TEC (L341 to D620 residues) expressed in bacterial expression system assessed as residual binding level at 1 uM by Kinomescan method relative to control
[25] = target: Mitogen-activated protein kinase kinase kinase 20 (Homo sapiens) (UniProt Q9NYL2); assay: Binding affinity to wild-type human partial length ZAK (M1 to L331 residues) expressed in bacterial expression system assessed as residual binding level at 1 uM by Kinomescan method relative to control

## C=CC(=O)Nc1cc(Nc2ncc(Cl)c(Nc3ccccc3S(=O)(=O)C(C)C)n2)c(OC)cc1N(C)CCN(C)C
BaF3
  EC50: > 5 µM
[1]
  AUC(0-t): 1290 ng·h/mL
[2]
  Vd: 2.66 L/kg
[3]
  concentration at 8 h: 110 nM
[4]
  Activity: 30%
[5]
  Activity: 8.2%
[6]
  Activity: 41%
[7]
  Activity: 98%
[8]
  Activity: 100%
[9]
  Activity: 77%
[10]
  Activity: 9.6%
[11]
  Activity: 85%
[12]
  Activity: 77%
[13]
  Activity: 56%
[14]
  Activity: 28%
[15]
  Activity: 92%
[16]
  Activity: 23%
[17]
  Activity: 78%
[18]
  Activity: 91%
[19]
  Activity: 72%
[20]
  Activity: 54%
[21]
  Activity: 100%
[22]
  Activity: 83%
[23]
  Activity: 82%
[24]
  Activity: 1%
[25]
  Activity: 86%
